Measurements collected from several papers.
Compare with care: the assays were run in different laboratories.
PTGS2: Prostaglandin G/H synthase 2 (PTGS2, Homo sapiens, UniProt P35354)
DYRK3: Dual specificity tyrosine-phosphorylation-regulated kinase 3 (DYRK3, Homo sapiens, UniProt O43781)
BRDT BD1: Bromodomain testis-specific protein, BD1 (BRDT, Homo sapiens, UniProt Q58F21)

Compound | target | assay | conditions | measurement | result
Oc1ccc(-c2nc(-c3ccncc3)c(-c3ccc(F)cc3)[nH]2)cc1 | Transcription intermediary factor 1-beta (TRIM28, Homo sapiens, UniProt Q13263) | thermal stability, DSF | 10 µM | ΔTm | -0.03 °C
COc1ccc(-c2cc(=O)c3c(O)cc(O[C@@H]4O[C@H](CO)[C@@H](O)[C@H](O)[C@H]4O)cc3o2)cc1O | PTGS2 | enzyme activity, inhibitor | 3.9 µg/mL | inhibition | 100%
O=C(O)c1ccc2c(c1)nc(Nc1cccc(F)c1)c1ccncc12 | DYRK3 | enzyme activity, inhibitor, radiometric | 1 µM | remaining activity | 0%
Cc1cc2c(cc1N1C(=O)c3cccc4c(Cl)ccc(c34)C1=O)n(C)c(=O)n2C | BRDT BD1 | thermal stability, DSF | 10 µM | ΔTm | -1 °C
O=C(O)c1ccc2c(c1)nc(Nc1cccc(F)c1)c1ncncc12 | Homeodomain-interacting protein kinase 2 (HIPK2, Homo sapiens, UniProt Q9H2X6) | enzyme activity, inhibitor, radiometric | 1 µM | remaining activity | -1%
O=C(O)c1ccc(O)cc1 | PTGS2 | enzyme activity, inhibitor | 15.63 µg/mL | inhibition | 100%
Cc1cnc(Nc2ccc(OCCN3CCCC3)cc2)nc1Nc1cccc(S(=O)(=O)NC(C)(C)C)c1 | CREB-binding protein (CREBBP, Homo sapiens, UniProt Q92793) | thermal stability, DSF | 10 µM | ΔTm | 2.06 °C
O=C(O)c1ccc2c(c1)nc(NCCc1ccccc1)c1ccncc12 | DYRK3 | enzyme activity, inhibitor, radiometric | 1 µM | remaining activity | 3%
O=c1cc(-c2ccc(O)cc2)oc2cc(O)cc(O)c12 | PTGS2 | enzyme activity, inhibitor | 0.98 µg/mL | inhibition | 28.2%
NS(=O)(=O)c1ccc(Nc2nc(-c3ccc(F)cc3)c3ccccc3n2)cc1 | BRDT BD1 | binding, competition with immobilised ligand | 1 µM | remaining binding | 6%
